# From ChEMBL document CHEMBL3259600, “Synthesis and biological evaluation of some new pyrazoline substituted benzenesulfonylurea/thiourea derivatives as anti-hyperglycaemic agents and aldose reductase inhibitors” (Eur J Med Chem, 2014)
# Legend:
# Rattus norvegicus = assay: Antihyperglycemic activity in glucose-fed hyperglycaemic Wistar albino rat assessed as inhibition of postprandial hyperglycemia at 0.05 mM/kg, po administered via gavage 30 mins prior to glucose challenge measured 60 mins after glucose load; format: functional; parameters: scale not given: the % may be the effect or the level left
# How it was run: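 Rats fasted at least 16 h with water available, groups of six. Vehicle 1% w/v CMC in distilled water, 10 ml/kg, given orally. Glucose load 3 g/kg 30 min after treatment. Retro-orbital blood sampled just before and 60 min after the load. Glucose tolerance by AUC, percent activity from AUC against vehicle group, Dunnett's test.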
# [1] = target: Aldo-keto reductase family 1 member B1 (Rattus norvegicus, UniProt P07943); assay: Inhibition of aldose reductase in rat lens by spectrophotometer analysis
# How it was run: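 Crude enzyme from rat lens homogenized in 9 volumes 100 mM potassium phosphate pH 6.2, spun 15,000 × g for 30 min at 4 °C, supernatant used. Assay in 50 mM potassium phosphate pH 6.2 with 0.4 M lithium sulphate, 5 mM β-mercaptoethanol, 10 mM DL-glyceraldehyde, 0.1 mM NADPH, at 37 °C. DMSO-dissolved compound preincubated 5 min, reaction started with NADPH, read spectrophotometrically, triplicate. IC50 by non-linear regression of % inhibition vs log concentration.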
# [2] = Retardation factor of the compound using chloroform-acetone at ratio of 9:1 as solvent system by thin layer chromatography; format: physicochemical
# [3] = Retardation factor of the compound using toulene-ethyl acetate-formic acid at ratio of 5:4:1 as solvent system by thin layer chromatography; format: physicochemical
# [4] = Retardation factor of the compound using chloroform-acetone at ratio of 8:2 as solvent system by thin layer chromatography; format: physicochemical
IC50 ([1]; read-out: IC50),Rf [2],IC50 [1],Rf [3],Rf [4],Compound,Activity (Rattus norvegicus)
,,Not Active,0.85,,CN(C)c1ccc(C2=NN(c3ccc(S(=O)(=O)NC(=O)NCc4ccccc4)cc3)C(c3ccccc3)C2)cc1 (centres undefined),15.5%
,,,0.78,,CN(C)c1ccc(C2=NN(c3ccc(S(=O)(=O)NC(=O)NCc4ccccc4)cc3)C(c3ccc(Cl)cc3)C2)cc1 (centres undefined),6.7%
,,Not Active,0.79,,CN(C)c1ccc(C2=NN(c3ccc(S(=O)(=O)NC(=O)NCc4ccccc4)cc3)C(c3ccccc3Cl)C2)cc1 (centres undefined),4.7%
0.085 µM,,,0.75,,CN(C)c1ccc(C2=NN(c3ccc(S(=O)(=O)NC(=S)NCc4ccccc4)cc3)C(c3ccccc3Cl)C2)cc1 (centres undefined),15.3%
,,,0.92,,COc1cc(C2CC(c3ccc(N(C)C)cc3)=NN2c2ccc(S(=O)(=O)NC(=S)NCc3ccccc3)cc2)cc(OC)c1OC (centres undefined),28.6%
,,,0.9,,CCCCNC(=S)NS(=O)(=O)c1ccc(N2N=C(c3ccc(N(C)C)cc3)CC2c2ccc(OC)cc2)cc1 (centres undefined),17.2%

# Further lines, the compound ahead of its results:
Compound,IC50 ([1]; read-out: IC50),Rf [2],IC50 [1],Rf [3],Rf [4],Activity (Rattus norvegicus)
Cc1ccc(C2CC(c3ccc(N(C)C)cc3)=NN2c2ccc(S(=O)(=O)NC(=S)NCc3ccccc3)cc2)cc1 (centres undefined),0.0699 µM,0.9,,,,21.7%
COc1ccc(C2CC(c3ccc(N(C)C)cc3)=NN2c2ccc(S(=O)(=O)NC(=O)NCc3ccccc3)cc2)cc1 (centres undefined),,,Not Active,0.7,,17.5%
Cc1ccc(C2CC(c3ccc(N(C)C)cc3)=NN2c2ccc(S(=O)(=O)NC(=O)NCc3ccccc3)cc2)cc1 (centres undefined),,,,,0.88,12%
COc1ccc(C2CC(c3ccc(N(C)C)cc3)=NN2c2ccc(S(=O)(=O)NC(=O)NCc3ccccc3)cc2)cc1OC (centres undefined),,,,0.56,,18%
COc1cc(C2CC(c3ccc(N(C)C)cc3)=NN2c2ccc(S(=O)(=O)NC(=O)NCc3ccccc3)cc2)cc(OC)c1OC (centres undefined),,0.83,,,,29.3%
CN(C)c1ccc(C2=NN(c3ccc(S(=O)(=O)NC(=S)NCc4ccccc4)cc3)C(c3ccccc3)C2)cc1 (centres undefined),0.0901 µM,,,0.88,,24.2%
CN(C)c1ccc(C2=NN(c3ccc(S(=O)(=O)NC(=S)NCc4ccccc4)cc3)C(c3ccc(Cl)cc3)C2)cc1 (centres undefined),,,,0.87,,4.2%
COc1ccc(C2CC(c3ccc(N(C)C)cc3)=NN2c2ccc(S(=O)(=O)NC(=S)NCc3ccccc3)cc2)cc1 (centres undefined),,,,0.65,,11.7%
CCCCNC(=S)NS(=O)(=O)c1ccc(N2N=C(c3ccc(N(C)C)cc3)CC2c2ccccc2)cc1 (centres undefined),0.043 µM,,,0.88,,10.5%
CCCCNC(=S)NS(=O)(=O)c1ccc(N2N=C(c3ccc(N(C)C)cc3)CC2c2ccc(Cl)cc2)cc1 (centres undefined),0.0175 µM,,,0.66,,18.9%
CN(C)c1ccc(C2=NN(c3ccc(S(=O)(=O)NC(=S)NC4CCCCC4)cc3)C(c3ccccc3)C2)cc1 (centres undefined),0.0178 µM,,,0.97,,2.7%
Cc1ccc(S(=O)(=O)NC(=O)NN2CC3CCCC3C2)cc1 (centres undefined) [GLICLAZIDE],,,,,,25.4%
